# Active and inactive are the calls of the source. No cut-off for these calls is given here.
# Columns and labels:
# [1] = target: T1, cAMP and cAMP-inhibited cGMP 3',5'-cyclic phosphodiesterase 10A (Mus musculus, UniProt Q8CA95); test: Inhibition of mouse PDE10A assessed as inhibition of hydrolysis of [3H]cGMP to [3H]GMP after 20 mins by scintillation counting
# T1 sequence (Q8CA95 whole entry): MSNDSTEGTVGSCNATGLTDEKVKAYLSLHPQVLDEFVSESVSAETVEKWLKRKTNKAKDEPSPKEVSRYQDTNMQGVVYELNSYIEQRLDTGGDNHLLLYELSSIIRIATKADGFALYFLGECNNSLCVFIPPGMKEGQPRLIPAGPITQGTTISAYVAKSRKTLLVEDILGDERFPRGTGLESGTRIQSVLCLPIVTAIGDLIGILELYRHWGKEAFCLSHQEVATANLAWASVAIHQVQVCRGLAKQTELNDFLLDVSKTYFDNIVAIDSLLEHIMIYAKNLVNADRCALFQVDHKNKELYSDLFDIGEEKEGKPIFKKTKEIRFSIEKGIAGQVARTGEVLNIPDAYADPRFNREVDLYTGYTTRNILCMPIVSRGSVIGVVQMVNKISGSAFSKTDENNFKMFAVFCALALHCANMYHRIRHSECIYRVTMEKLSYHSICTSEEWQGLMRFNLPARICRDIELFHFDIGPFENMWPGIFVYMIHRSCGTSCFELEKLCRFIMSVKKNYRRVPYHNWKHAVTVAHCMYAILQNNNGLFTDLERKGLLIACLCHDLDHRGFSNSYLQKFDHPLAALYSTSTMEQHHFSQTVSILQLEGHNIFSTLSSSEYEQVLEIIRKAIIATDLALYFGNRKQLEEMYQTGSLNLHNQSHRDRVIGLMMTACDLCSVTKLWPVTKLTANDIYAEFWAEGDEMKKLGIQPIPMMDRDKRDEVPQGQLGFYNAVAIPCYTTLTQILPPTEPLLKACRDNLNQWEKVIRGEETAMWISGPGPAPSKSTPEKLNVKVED
# Method in brief: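 Reaction was started with mouse PDE10 (25 ng/ml final) and run 20 min at 30 °C. Stopped with yttrium silicate SPA beads, scintillation counted 1–2 h later. IC50 from curve fitting.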
# [2] = Half life in rat at 4 mg/kg, iv; assay type: ADME, organism-based; set-up: dose 4 mg/kg, route intravenous; details: in vivo
# Method in brief: (§1)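 Rat pharmacokinetics, dosed iv at 4 mg/kg and po at 9 mg/kg.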
# [3] = Clearance in rat at 4 mg/kg, iv; assay type: ADME, organism-based; set-up: dose 4 mg/kg, route intravenous; details: in vivo; method in brief: as §1
# [4] = Volume of distribution at steady state in rat at 4 mg/kg, iv; assay type: ADME, organism-based; set-up: dose 4 mg/kg, route intravenous; details: in vivo, read-out: Vdss; method in brief: as §1
# [5] = Tmax in rat at 9 mg/kg, po; assay type: ADME, organism-based; set-up: dose 9 mg/kg, route oral; details: in vivo; method in brief: as §1
# [6] = Cmax in rat at 9 mg/kg, po; assay type: ADME, organism-based; set-up: dose 9 mg/kg, route oral; details: in vivo; method in brief: as §1
# [7] = Oral bioavailability in rat at 9 mg/kg; assay type: ADME, organism-based; details: in vivo; method in brief: as §1
# [8] = tested on: Mus musculus; test: Behavioral effect in mouse assessed as reduction in conditioned avoidance response at 10 to 30 mg/kg, ip administered 20 mins prior testing; assay type: functional, organism-based
# Method in brief: (§2)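 Mice trained in a shuttle-box to avoid foot-shock after a conditional stimulus, until at least 25 avoidances in 30 trials. Dosing was ip in 30 mM H3PO4, 0.2% tween 80, 5% DMSO, 20 min before testing; controls got vehicle. Eight mice per group. Paired-sample t-test compared each animal with its vehicle-injected performance on the previous day.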
# [9] = tested on: Mus musculus; test: Behavioral effect in ip dosed mouse assessed as reduction in conditioned avoidance response compound administered 20 mins prior testing; assay type: functional, organism-based; method in brief: as §2
# [10] = tested on: Mus musculus; test: Antipsychotic activity in mouse assessed as inhibition of PCP-induced hyperlocomotion at 20 mg/kg, ip administered 20 mins prior testing; assay type: functional, organism-based; set-up: dose 20 mg/kg
# Method in brief: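 PCP-induced hyperlocomotion in mice: 20 mg/kg ip in 30 mM H3PO4, 0.2% tween 80, 5% DMSO, dosed 20 min before testing; PCP given ip 10 min before testing. Controls got vehicle. Normal activity range 500–1000. Eight mice per group; t-test for each interval.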
# [11] = species on record: Mus musculus; test: Selectivity ratio of IC50 for mouse PDE1A to IC50 for mouse PDE10A
# Method in brief: (§3)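 Reaction started by adding enzyme (mouse PDE10 at 25 ng/ml final); 20 min at 30 °C. Stopped with yttrium silicate SPA beads, scintillation read 1–2 h later. IC50s from curve fits; ratio of other-PDE IC50 to PDE10A IC50.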
# [12] = species on record: Mus musculus; test: Selectivity ratio of IC50 for mouse PDE2A to IC50 for mouse PDE10A; method in brief: as §3
# [13] = species on record: Mus musculus; test: Selectivity ratio of IC50 for mouse PDE3A to IC50 for mouse PDE10A; method in brief: as §3
# [14] = species on record: Mus musculus; test: Selectivity ratio of IC50 for mouse PDE4A to IC50 for mouse PDE10A; method in brief: as §3
# [15] = species on record: Mus musculus; test: Selectivity ratio of IC50 for mouse PDE5A to IC50 for mouse PDE10A; method in brief: as §3
# [16] = species on record: Mus musculus; test: Selectivity ratio of IC50 for mouse PDE7A to IC50 for mouse PDE10A; method in brief: as §3
# [17] = species on record: Mus musculus; test: Selectivity ratio of IC50 for mouse PDE8A to IC50 for mouse PDE10A; method in brief: as §3
# [18] = species on record: Mus musculus; test: Selectivity ratio of IC50 for mouse PDE9A to IC50 for mouse PDE10A; method in brief: as §3
# [19] = species on record: Mus musculus; test: Selectivity ratio of IC50 for mouse PDE11A to IC50 for mouse PDE10A; method in brief: as §3
Compound,IC50 [1] [µM],also measured
COc1ccc(/C=N/NC(=O)CSc2cc(C)nc3ccccc23)cc1C(F)(F)F,0.42,–
COc1cc(/C=N/NC(=O)CSc2cc(C)nc3ccccc23)ccc1C,0.1,–
COc1ccc(/C=N/NC(=O)COc2cc(C)nc3ccccc23)cc1OC,1.6,–
COc1cc(/C=N/NC(=O)CSc2cccc3cccnc23)cc(OC)c1OC,0.19,–
COc1cc(/C=N/NC(=O)CN(C)c2cc(C)nc3ccccc23)cc(OC)c1OC,0.36,–
COc1ccc(/C=N/NC(=O)CSc2cc(C)nc3ccccc23)c(Cl)c1OC,4.6,–
COc1cc(/C=N/NC(=O)CSc2ccncn2)cc(OC)c1OC,1.07,–
COc1ccc(/C=N/NC(=O)CSc2cc(C)nc3ccccc23)cc1OC(F)(F)F,1.7,–
COc1ccccc1SCC(=O)N/N=C/c1cc(OC)c(OC)c(OC)c1,0.66,–
COc1ccc(/C=N/NC(=O)CSc2cc(C)nc3ccccc23)cc1F,0.62,–
COc1cc(/C=N/N(C)C(=O)CSc2cc(C)nc3ccccc23)cc(OC)c1OC,0.026,–
COc1cc(/C=N/NC(=O)CSc2ccc(-c3ccccc3)cc2)cc(OC)c1OC,0.26,–
COc1ccc(/C=N/NC(=O)CSc2cc(C)nc3ccccc23)cc1OC,0.049,–
COc1cc(Br)c(/C=N/NC(=O)CSc2cc(C)nc3ccccc23)cc1OC,0.077,–
COc1ccc(/C=N/NC(=O)CSc2cc(C)nc3ccccc23)c(Br)c1OC,4.8,–
COc1cc(/C=N/NC(=O)CSc2ccc3ccccc3n2)cc(OC)c1OC,0.14,–
CCOc1cc(/C=N/NC(=O)CSc2cc(C)nc3ccccc23)ccc1OC,0.26,–
COc1cc(F)c(/C=N/NC(=O)CSc2cc(C)nc3ccccc23)cc1OC,0.19,–
COc1cc(/C=N/NC(=O)CSc2cc(C)nc3ccccc23)cc(Cl)c1OC,0.045,–
COc1cc(/C=N/NC(=O)CSc2ccc(OC(F)(F)F)cc2)cc(OC)c1OC,0.86,–
COc1cccc(/C=N/NC(=O)CSc2cc(C)nc3ccccc23)c1,1.2,–
COc1cc(/C=N/NC(=O)CSc2cc(C)nc3ccccc23)ccc1F,0.19,–
COc1cc(/C=N/NC(=O)CSc2ccncc2)cc(OC)c1OC,0.55,–

Compound,IC50 [1] [µM],also measured
COc1ccc(/C(C)=N/NC(=O)CSc2cc(C)nc3ccccc23)cc1OC,0.18,–
COc1cc(/C=N/NC(=O)CSc2cc(C)nc3ccccc23)ccc1C#N,0.16,–
COc1ccc(/C=N/NC(=O)CSc2cc(C)nc3ccccc23)cc1Cl,0.22,–
COc1cc(/C=N/NC(=O)CSc2ccnc3ccccc23)cc(OC)c1OC,0.024,–
COc1cc(/C=N/NC(=O)CSc2cc(C)nc3ccccc23)cc(F)c1OC,0.051,–
COc1cc(/C=N/NC(=O)CSc2cc(C)nc3ccccc23)cc(Br)c1OC,0.03,–
COc1cc(/C=N/NC(=O)CSc2cc(C)nc3ccccc23)ccc1C(F)(F)F,0.25,–
COc1cc(/C=N/NC(=O)CSc2cc(C)nc3ccccc23)cc(OC)c1OC,0.01,–
COc1cc(Cl)c(/C=N/NC(=O)CSc2cc(C)nc3ccccc23)cc1OC,0.2,–
COc1cc(/C=N/NC(=O)CSc2ccnc3cc(Cl)ccc23)cc(OC)c1OC,0.028,–
COc1cc(/C=N/NC(=O)CSc2ccc([N+](=O)[O-])c3ccccc23)cc(OC)c1OC,0.1,–
COc1cc(/C=N/NC(=O)CSc2cc(C)nc3ccccc23)ccc1Cl,0.087,–
Cc1cc(SCC(=O)N/N=C/c2ccc(OC(F)F)c(OC(F)F)c2)c2ccccc2n1,0.31,–
COc1ccc2nc(C)cc(SCC(=O)N/N=C/c3cc(OC)c(OC)c(OC)c3)c2c1,0.008,half-life [2]: 11.3 h; clearance [3]: 55 mL/min/kg; Vd [4]: 17.4 L/kg; Tmax [5]: 0.25 h; Cmax [6]: 539 ng/mL; bioavailability [7]: 21%; Activity [8]: Active; Activity [9]: Dose-dependent effect; inhibition [10]: Active; Ratio IC50 [11]: > 110; Ratio IC50 [12]: > 110; Ratio IC50 [13]: > 110; Ratio IC50 [14]: > 110; Ratio IC50 [15]: > 110; Ratio IC50 [16]: > 110; Ratio IC50 [17]: > 110; Ratio IC50 [18]: > 110; Ratio IC50 [19]: > 110
COc1cc(/C=N/NC(=O)CSc2cc(C)nc3ccccc23)cc(OC)c1Br,0.0048,–
COc1cc(/C=N/NC(=O)CSc2cc(C)nc3ccccc23)cc(C#N)c1OC,0.011,–
COc1cc(/C=N/NC(=O)CSc2cc(C)nc3ccccc23)ccc1Br,0.093,–
COc1cc(/C=N/NC(=O)CSc2cc(C)nc3ccccc23)cc(OC)c1,0.15,–
COc1ccc(/C=N/NC(=O)CNc2cc(C)nc3ccccc23)cc1OC,8,–
COc1ccc(/C=N/NC(=O)CSc2cc(C)nc3ccccc23)cc1OC(C)C,0.66,–
COc1cc(/C=N/NC(=O)CSc2cc(C)nc3ccccc23)cc(OC)c1C#N,0.014,–
COc1ccc(/C=N/NC(=O)CSc2cc(C)nc3ccccc23)cc1,1.4,–

# Reference: ChEMBL document CHEMBL1799961, “N-Acylhydrazones as inhibitors of PDE10A” (Bioorg Med Chem Lett, 2011)
